Compound activity (PubChem)
RGS4 act – RGS4 potentiation or activation. 310,000 compounds, 0.92% hits. HEK293 M3R/inducible RGS4, carbachol calcium flux Fluo4; hits give low values. B-score at 10 µM;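 active = B-score of the integrated calcium signal more than 4 SD below the library mean, with starting fluorescence not abnormally high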;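 note: negative B-score means reduced calcium response which marks RGS4 activation or potentiation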
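Reagent: ECmax carbachol challenge; Test system: M3R-expressing HEK293 line, RGS4 induced by doxycycline; Schedule: overnight RGS4 induction, 30 min dye load 37 °C, 20 min compound RT; Detection: calcium dye Fluo4 fluorescence; Read-out: Agonist-evoked peak-minus-minimum fluorescence over baseline, integrated ratio, B score.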
RGS4 block – human RGS4 inhibition. P49798. HEK293 M3R/RGS4 inducible, Fluo-4 calcium flux; hits give high values; triggered by carbachol at its EC20. B-score at 10 µM. 310,000 compounds, 0.45% hits. AID 463165;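 active = B-score, a plate-corrected calcium signal, over three deviations above library mean, with baseline fluorescence within five deviations of library mean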;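 note: RGS4 expression induced by doxycycline in cells with stable M3 receptor; B-score is computed from the integrated fluorescence ratio over baseline after carbachol; higher B-score means a larger calcium signal and so more RGS4 inhibition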
Target sequence (P49798 whole entry, looked up): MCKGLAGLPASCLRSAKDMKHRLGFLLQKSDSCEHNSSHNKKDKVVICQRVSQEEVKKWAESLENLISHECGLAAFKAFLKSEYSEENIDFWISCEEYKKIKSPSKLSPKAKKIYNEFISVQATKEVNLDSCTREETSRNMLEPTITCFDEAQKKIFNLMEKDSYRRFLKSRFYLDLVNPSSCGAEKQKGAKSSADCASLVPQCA
MrgX1 PAM – human MrgX1 positive allosteric modulation, primary screen. MrgX1-HEK293, Fluo-4 calcium flux, FDSS; hits give high values. B-score at 10 µM. 310,000 compounds, 0.63% hits;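 active = plate-corrected calcium response at least 3 library SD above typical, normal starting fluorescence, not activating the receptor alone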;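 note: compound read alongside a low EC10 to EC30 dose of BAM8-22 agonist; peak minus trough fluorescence over baseline measured at the second addition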
Target sequence (Q96LB2 whole entry, looked up): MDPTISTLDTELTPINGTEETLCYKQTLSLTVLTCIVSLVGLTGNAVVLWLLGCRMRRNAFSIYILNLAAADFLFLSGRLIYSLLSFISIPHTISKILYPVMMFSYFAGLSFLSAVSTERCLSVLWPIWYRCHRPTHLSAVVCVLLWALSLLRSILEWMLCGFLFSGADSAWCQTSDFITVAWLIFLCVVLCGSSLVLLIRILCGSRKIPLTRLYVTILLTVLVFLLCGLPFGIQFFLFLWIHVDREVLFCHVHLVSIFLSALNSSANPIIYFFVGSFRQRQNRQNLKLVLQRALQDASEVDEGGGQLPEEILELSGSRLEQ
MrgX1 ag – activates human MrgX1 receptor signaling. MrgX1-HEK293 cells, Fluo-4 calcium fluorescence, agonist mode; hits give high values. B-score at 10 µM. 310,000 compounds, 0.44% hits. AID 588627;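 active = calcium response B-score plate-corrected fluorescence ratio at least 3 library SD, with starting fluorescence B-score inside 5 SD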
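Test system: Stable human MrgX1 HEK293 cell line | Schedule: Overnight plating before 1 h dye loading | Read-out basis: Baseline-normalised fluorescence change ratio, B-scored | Detection: Kinetic calcium dye fluorescence, Fluo-4 NW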
MrgX1 antag – blocks BAM8-22 activation of human MrgX1 receptor; Q96LB2; MRGX1-HEK293 calcium flux, Fluo-4, BAM8-22 antagonism; hits give low values; B-score at 10 µM; 310,000 compounds, 1.3% hits;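 active = calcium-response B-score plate-corrected more than 3 library SD below zero, starting fluorescence within 5 deviations, no agonist response on first addition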;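 note: peak minus trough fluorescence over baseline after final BAM8-22 challenge near maximal dose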
RGS4 block valid – RGS4 inhibitor validation. shares compounds with RGS4 block. AID 492999. 1,700 compounds, 65% hits. HEK293 M3R/RGS4, carbachol calcium Fluo-4 fluorescence; carbachol added at its EC20; 0 = buffer wells, 100 = carbachol control. calcium response, % at 10 µM;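 active = duplicate-averaged calcium response above the buffer-only control mean plus 5 SD of those controls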;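 note: integrated fluorescence ratio F max minus min over baseline F0; higher response in RGS4-induced cells means RGS4 inhibition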
M3R Ca ctr – non-induced cell nonspecific activity of RGS4 inhibitors; 1,900 compounds, 20% hits; activity (percent), % at 10 µM; shares compounds with RGS4 block; HEK293 M3R non-induced, carbachol calcium Fluo-4; submaximal (EC20) carbachol stimulus; buffer wells 0%, carbachol control wells 100%; call rule not given here;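 note: RGS4 induction absent so cells express M3R without RGS4; higher means more calcium signal and flags a non-specific hit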
RGS4 inh ctr2 – second RGS4 inhibitor counter-screen in uninduced cells lacking carbachol; shares compounds with RGS4 block; HEK293 M3R/RGS4 non-induced, Fluo-4 calcium, no carbachol; normalised: buffer wells 0%, carbachol wells 100%; calcium response (agonist-mode artifact), % at 10 µM; 1,900 compounds, 22% hits; AID 493001;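 active = duplicate-averaged calcium rise in uninduced cells above buffer wells' mean plus 5 SD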
Of the large screens only hits and unclear results are named; the others gave an inactive call (follow-up assays come after a bar, where shown). A selection: hits, their analogues and other compounds. The true share with any hit is near 3.5%.

O=C(CN(C(=O)c1csnn1)c1ccc2c(c1)OCCO2)NCc1ccccc1	none
O=c1cc(-c2ccc(Cl)cc2)nc(N2CCN(c3ccccc3)CC2)[nH]1	RGS4 block 9.7 | RGS4 block valid inactive | M3R Ca ctr 32% | RGS4 inh ctr2 inactive
Cc1ccc(N=C2NC(=O)/C(=C/c3cccnc3)S2)c(C)c1	RGS4 block 7.9 | RGS4 block valid 20% | M3R Ca ctr inactive | RGS4 inh ctr2 inactive
COc1cccc(N=Cc2c(O)c3ccccc3oc2=O)c1	none
COc1ccc(C(=O)NCc2nnc(SCC(=O)N3CCCC3)o2)cc1	none
Cc1cccc(N2C(=NC(=O)c3ccccc3)SC3CS(=O)(=O)CC32)c1 (stereo not given)	none
Oc1ccc(-c2nc(-c3ccc(O)c(O)c3)cs2)cc1	none | RGS4 block valid inactive | M3R Ca ctr inactive | RGS4 inh ctr2 inactive
CC(C)NC(=O)CN(Cc1ccc(F)cc1)C(=O)CCC(=O)Nc1nccs1	none
O=C(Nc1ccccc1N1CCOCC1)c1ccccc1NS(=O)(=O)c1ccc(F)c(F)c1	none
COc1cccc(CN(C)C(=O)c2ccccc2SCC(=O)N2CCCC2)c1	none
COc1ccc(/C=C2/S/C(=N/S(=O)(=O)Cc3ccccc3)NC2=O)cc1OC	RGS4 block 7.8 | RGS4 block valid 20% | M3R Ca ctr 48% | RGS4 inh ctr2 inactive
NC(=O)CC(NC(=O)Cc1ccc(Cl)cc1)c1ccc(NC2CCCC2)c([N+](=O)[O-])c1 (stereo not given)	none | RGS4 block valid inactive | M3R Ca ctr inactive | RGS4 inh ctr2 inactive
COc1ccc(NC(=O)/C(Cl)=C(/Cl)S(=O)(=O)Cc2ccc(C)cc2)cn1	RGS4 block 12 (no result: MrgX1 PAM, MrgX1 ag, MrgX1 antag) | RGS4 block valid 24.0% | M3R Ca ctr inactive | RGS4 inh ctr2 7.5%
COC(=O)c1ccc(N2NC(=O)/C(=C/c3cc(OC)c(O)c(OC)c3)C2=O)cc1	none | RGS4 block valid inactive | M3R Ca ctr inactive | RGS4 inh ctr2 30%
Cc1ccc(N(CC(=O)NC2CCCCC2)C(=O)CNC(=O)c2ccco2)cc1F	none
Cc1ccc(C2CC(c3cccs3)=NN2S(=O)(=O)c2ccc(C)cc2)cc1 (stereo not given)	none | M3R Ca ctr inactive | RGS4 inh ctr2 32%
COc1ccc(N2CCN(Cc3nc(N)nc(Nc4ccc(C)c(Cl)c4)n3)CC2)cc1	none | RGS4 block valid inactive | M3R Ca ctr inactive | RGS4 inh ctr2 inactive
O=C(NC1(C(F)(F)F)C(=O)Nc2c1c(=O)[nH]c(=O)n2Cc1ccccc1)c1ccc(Cl)cc1 (stereo not given)	none
COc1ccc(OC)c(NC(=O)C(=O)NCc2ccncc2)c1	RGS4 block 4.8 | RGS4 block valid 10% | M3R Ca ctr inactive | RGS4 inh ctr2 inactive
CCCOc1ccc(C(=O)CCNC(Cc2c[nH]c3ccccc23)C(=O)O)cc1 (stereo not given)	RGS4 block 6.71 | RGS4 block valid 10.0% | M3R Ca ctr 46.0% | RGS4 inh ctr2 27.0%
CC1=NN(C(=O)Cn2nc([N+](=O)[O-])c(Br)c2C)C(O)(C(F)(F)F)C1 (stereo not given)	none
Cc1ccc(/C=N/NC(=O)Cc2c[nH]c3ccccc23)c(C)c1	RGS4 block 6.9 | RGS4 block valid 31.0% | M3R Ca ctr inactive | RGS4 inh ctr2 42.0%
Cc1cc(Br)cc(C=Nc2ccc(N3CCOCC3)cc2)c1O	RGS4 block 5.82 | RGS4 block valid 21.0% | M3R Ca ctr 40.0% | RGS4 inh ctr2 168.0%
O=C(NCc1cccnc1)/C(=C/c1ccc(Cl)cc1)NC(=O)c1ccccc1	none | RGS4 block valid inactive | M3R Ca ctr inactive | RGS4 inh ctr2 inactive
Cn1c(CCn2ccccc2=O)nc2cc(NC(=O)COc3ccccc3)ccc21	none
CCCCn1c(SCC(=O)NCc2ccccc2)nc2ccc(N3CCOCC3)cc2c1=O	none | RGS4 block valid inactive | M3R Ca ctr inactive | RGS4 inh ctr2 inactive
COc1cc(OC)c(/C=C2\SC(=O)N(CC(=O)Nc3ccccc3F)C2=O)c(OC)c1	none
O=C(Nc1ccc2c(c1)OCCO2)c1cccnc1Oc1ccccc1	RGS4 block 4.7 | RGS4 block valid 5.5% | M3R Ca ctr inactive | RGS4 inh ctr2 inactive
CCN1C(=O)[C@H]2[C@@H](c3ccc(-c4ccc(C(C)=O)cc4)c(OC)c3)N[C@@](Cc3ccccc3)(C(=O)OC)[C@H]2C1=O	none
Cc1ccc(NCC(=O)N/N=C/c2cc(O)ccc2[N+](=O)[O-])cc1	RGS4 block 5.2 | RGS4 block valid inactive | M3R Ca ctr inactive | RGS4 inh ctr2 inactive
CCOC(=O)c1cc(-c2ccccc2)n(CCC(=O)N2CCN(c3ccccn3)CC2)c1C	none
CN(C(=O)CSc1nnc(-c2ccccc2F)o1)c1ccccc1	none
CNc1nc(N)c([N+](=O)[O-])c(Nc2ccccc2OC)n1	RGS4 block 11 | RGS4 block valid 12% | M3R Ca ctr 44% | RGS4 inh ctr2 inactive
CN(c1nc2ccccc2n2c(C3CC3)nnc12)S(=O)(=O)c1ccccc1	none
Cc1ccc(S(=O)(=O)NC(C(=O)Oc2ccc3ccc(=O)oc3c2)c2ccccc2)cc1 (stereo not given)	none
NS(=O)(=O)c1ccc(CCNC(=O)c2ccc(NC3=NC4CS(=O)(=O)CC4S3)cc2)cc1 (stereo not given)	none
CC(C)/C=C1\CC/C(=C\c2cccnc2)C1=O	none | M3R Ca ctr inactive | RGS4 inh ctr2 inactive
OC(c1ccc(F)cc1)(C1CCCCC1)C(CN1CCOCC1)c1ccccc1 (stereo not given)	none
O=C(CSc1nc2ccccc2[nH]1)Nc1nc(-c2cccc(Br)c2)cs1	RGS4 block 7.7 | RGS4 block valid 16% | M3R Ca ctr inactive | RGS4 inh ctr2 inactive
CC(=O)Nc1cccc(/C(C)=N/N2C(C)CCCC2C)c1 (stereo not given)	none
Cc1cccc(OCC(=O)N/N=C\c2cn(C)c3ccccc23)c1	RGS4 block 7.28 | RGS4 block valid inactive | M3R Ca ctr inactive | RGS4 inh ctr2 inactive
CCOC(=O)[C@@H]1[C@H]2COc3ccccc3[C@@H]2N2C(=O)N(c3ccc(OC)cc3)C(=O)[C@]12C	none | RGS4 block valid inactive | M3R Ca ctr inactive | RGS4 inh ctr2 7.5%
Cc1cc(C)cc(NC(=S)Nc2ccc(Cl)c(Cl)c2)c1	none
CN(Cc1cnccn1)Cc1nc(Cc2ccccc2Cl)no1	none
